Measured values from different studies.
Compare with care: the assays were run in different laboratories.
ACVR2A: Activin receptor type-2A (ACVR2A, Homo sapiens, UniProt P27037)
BRD9: Bromodomain-containing protein 9 (BRD9, Homo sapiens, UniProt Q9H8M2)

SMILES | target | assay | conditions | endpoint | value
COc1ccc2oc(-c3ccc4nc(N)oc4c3)c/c(=N\c3ccccc3NC(=O)CCN)c2c1 | ACVR2A | binding, competition with immobilised ligand | 1 µM | remaining binding | 109%
CC(=O)ON=C1C=CC(=C(C#N)c2ccccc2)C=C1 | Serine/threonine-protein kinase haspin (HASPIN, Homo sapiens, UniProt Q8TF76) | enzyme activity, inhibitor, ADP detection | 2 µM | activity vs control | 76%
Cc1cc(O)c(-c2ccc([C@@H](C)CN(C)C)cc2)c2c1[nH]c(=O)c1sccc12 | STE20-related kinase adapter protein beta (Homo sapiens, UniProt Q9C0K7) | enzyme activity, inhibitor | 0.1 µM, lysate | inhibition | 18.9%
C1=C/COCc2cc(ccc2OCCN2CCCC2)Nc2nccc(n2)-c2cccc(c2)COC/1 | Cyclin-dependent kinase-like 3 (CDKL3, Homo sapiens, UniProt Q8IVW4) | binding | 0.1 µM | remaining binding | 5.9%
CCN1/C(=C/C(C)=O)Sc2ccc(F)cc21 | Cannabinoid receptor 2 (CNR2, Homo sapiens, UniProt P34972) | ligand displacement, radioligand | 10 µM | inhibition | 16.8%
COc1cc(-c2cc(C(C)=O)n3ccccc23)c(OC)cc1C(=O)N1CCOCC1 | BRD9 | thermal stability, DSF | 200 µM | ΔTm | 13.8 °C
NC/C(=C\F)COc1cccc(Cn2c(=S)[nH]c(=O)c3[nH]cnc32)c1 | Beta-2 adrenergic receptor (ADRB2, Homo sapiens, UniProt P07550) | ligand displacement, radioligand | 10 µM | inhibition | < 50%
COc1cc(-c2cc(C(C)=O)n3ccccc23)c(OC)cc1Cn1ccnc1 | BRD9 | thermal stability, DSF | 200 µM | ΔTm | 11.8 °C
Cc1ncc(-c2cc3cc(-c4c(C)ccc(O)c4C)cnc3[nH]2)cn1 | Membrane-associated tyrosine- and threonine-specific cdc2-inhibitory kinase (PKMYT1, Homo sapiens, UniProt Q99640) | cell-free assay, TR-FRET | 0.1235 µM | inhibition | 97.2%
COc1cc(-c2cc(C(C)=O)n3ccccc23)c(OC)cc1C=O | BRD9 | thermal stability, DSF | 200 µM | ΔTm | 8.3 °C
CCCC[C@H](NC(C)=O)C(=O)N[C@H]1CC(=O)NCCCC[C@@H](C(=O)N2CCC[C@@H]2C(=O)N[C@@H](C(=O)N2CCC[C@@H]2C(N)=O)C(C)C)NC(=O)[C@H](Cc2c[nH]c3ccccc23)NC(=O)[C@H](CCCNC(=N)N)NC(=O)[C@@H](Cc2ccccc2)NC(=O)[C@@H]2CCCN2C1=O | Melanocortin receptor 5 (MC5R, Homo sapiens, UniProt P33032) | cAMP, agonist | – | Emax | 102%
COc1cc(C(C)O)c(OC)cc1-c1cc(C(C)=O)n2ccccc12 (stereo not shown) | BRD9 | thermal stability, DSF | 200 µM | ΔTm | 9.9 °C
CCCCC(=O)Nc1ccc(-c2ccc3ncn(CCC)c(=O)c3c2)cn1 | ACVR2A | binding, competition with immobilised ligand | 0.5 µM | remaining binding | 95%
